Data taken from ChEMBL document CHEMBL1153591, “Exploring bis-(indolyl)methane moiety as an alternative and innovative CAP group in the design of histone deacetylase (HDAC) inhibitors” (Bioorg Med Chem Lett, 2009).

Assays:
[1] = system: NCI-H460; test: Cytotoxicity against human H460 cells after 24 hrs by sulforhodamine B assay; assay type: functional, cell-based; conditions: NCI-H460, 24 h
[2] = system: HCT-116; test: Cytotoxicity against human HCT116 cells after 24 hrs by sulforhodamine B assay; assay type: functional, cell-based; conditions: HCT-116, 24 h
[3] = target: Histone deacetylase 1 (Homo sapiens, UniProt Q13547); test: Inhibition of human HDAC1 by fluorimetry
In short: (§1)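 Each purified single HDAC isoform incubated with fluorogenic substrate, a p53 fragment (residues […], Arg-His-Lys-Lys(Ac)) carrying an ε-acetylated lysine; deacetylation releases fluorophore, read by fluorimeter. Compounds tested as 10 doses, 1:3 serial dilution starting from 50 µM solution. IC50 from dose-response inhibition curves; trichostatin A as reference compound.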

[4] = target: Histone deacetylase 2 (Homo sapiens, UniProt Q92769); test: Inhibition of human HDAC2 by fluorimetry; in short: as §1
[5] = target: Histone deacetylase 3 (Homo sapiens, UniProt O15379); test: Inhibition of human HDAC3 by fluorimetry; in short: as §1
[6] = target: Histone deacetylase 4 (Homo sapiens, UniProt P56524); test: Inhibition of human HDAC4 by fluorimetry; in short: as §1
[7] = target: Histone deacetylase 5 (Homo sapiens, UniProt Q9UQL6); test: Inhibition of human HDAC5 by fluorimetry; in short: as §1
[8] = target: T1, Protein deacetylase HDAC6 (Homo sapiens, UniProt Q9UBN7); test: Inhibition of human HDAC6 by fluorimetry; in short: as §1
T1 sequence (Q9UBN7 whole entry): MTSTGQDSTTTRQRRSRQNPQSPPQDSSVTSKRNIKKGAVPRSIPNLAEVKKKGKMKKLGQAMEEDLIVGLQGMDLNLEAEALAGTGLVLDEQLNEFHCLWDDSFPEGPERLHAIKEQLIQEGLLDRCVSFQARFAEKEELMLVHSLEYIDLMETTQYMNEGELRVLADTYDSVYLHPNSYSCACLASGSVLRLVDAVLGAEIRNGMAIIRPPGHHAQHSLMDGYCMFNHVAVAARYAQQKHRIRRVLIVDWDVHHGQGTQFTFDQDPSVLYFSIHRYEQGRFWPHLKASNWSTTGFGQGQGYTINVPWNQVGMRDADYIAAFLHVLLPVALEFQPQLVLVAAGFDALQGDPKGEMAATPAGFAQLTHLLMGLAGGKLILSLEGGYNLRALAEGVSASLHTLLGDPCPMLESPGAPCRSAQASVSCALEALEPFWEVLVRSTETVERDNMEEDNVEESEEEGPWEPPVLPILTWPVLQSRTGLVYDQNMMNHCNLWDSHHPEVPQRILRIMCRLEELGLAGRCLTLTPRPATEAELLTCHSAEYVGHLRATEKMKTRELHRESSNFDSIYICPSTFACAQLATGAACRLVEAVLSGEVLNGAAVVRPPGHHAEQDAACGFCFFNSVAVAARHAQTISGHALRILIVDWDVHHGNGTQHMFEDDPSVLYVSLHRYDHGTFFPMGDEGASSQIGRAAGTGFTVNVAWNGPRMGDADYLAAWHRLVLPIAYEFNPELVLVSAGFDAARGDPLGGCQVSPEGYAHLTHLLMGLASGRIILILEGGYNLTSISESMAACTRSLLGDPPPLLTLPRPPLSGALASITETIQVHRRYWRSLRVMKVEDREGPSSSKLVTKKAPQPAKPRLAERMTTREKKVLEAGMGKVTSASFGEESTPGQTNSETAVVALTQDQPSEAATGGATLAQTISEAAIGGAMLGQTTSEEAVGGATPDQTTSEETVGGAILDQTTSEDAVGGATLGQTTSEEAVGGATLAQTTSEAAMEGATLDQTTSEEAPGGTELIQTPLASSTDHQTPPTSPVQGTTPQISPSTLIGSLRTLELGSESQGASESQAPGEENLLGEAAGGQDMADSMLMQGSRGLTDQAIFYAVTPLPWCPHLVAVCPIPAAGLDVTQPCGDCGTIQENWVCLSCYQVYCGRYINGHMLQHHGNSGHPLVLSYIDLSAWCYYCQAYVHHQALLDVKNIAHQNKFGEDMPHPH

[9] = target: T2, Histone deacetylase 8 (Homo sapiens, UniProt Q9BY41); test: Inhibition of human HDAC8 by fluorimetry; in short: as §1
T2 sequence (Q9BY41 whole entry): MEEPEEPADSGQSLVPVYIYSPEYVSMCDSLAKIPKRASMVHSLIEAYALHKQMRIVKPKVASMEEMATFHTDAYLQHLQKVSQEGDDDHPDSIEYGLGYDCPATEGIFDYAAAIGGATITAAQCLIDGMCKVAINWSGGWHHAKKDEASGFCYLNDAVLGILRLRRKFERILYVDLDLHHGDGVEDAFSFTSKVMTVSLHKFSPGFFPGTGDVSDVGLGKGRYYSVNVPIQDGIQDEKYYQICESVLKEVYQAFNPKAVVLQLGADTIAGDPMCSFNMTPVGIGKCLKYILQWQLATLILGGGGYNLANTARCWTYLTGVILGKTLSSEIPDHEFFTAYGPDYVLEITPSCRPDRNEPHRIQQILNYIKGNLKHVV

[10] = target: Histone deacetylase 9 (Homo sapiens, UniProt Q9UKV0); test: Inhibition of human HDAC9 by fluorimetry; in short: as §1
[11] = target: T3, Polyamine deacetylase HDAC10 (Homo sapiens, UniProt Q969S8); test: Inhibition of human HDAC10 by fluorimetry; in short: as §1
T3 sequence (Q969S8 whole entry): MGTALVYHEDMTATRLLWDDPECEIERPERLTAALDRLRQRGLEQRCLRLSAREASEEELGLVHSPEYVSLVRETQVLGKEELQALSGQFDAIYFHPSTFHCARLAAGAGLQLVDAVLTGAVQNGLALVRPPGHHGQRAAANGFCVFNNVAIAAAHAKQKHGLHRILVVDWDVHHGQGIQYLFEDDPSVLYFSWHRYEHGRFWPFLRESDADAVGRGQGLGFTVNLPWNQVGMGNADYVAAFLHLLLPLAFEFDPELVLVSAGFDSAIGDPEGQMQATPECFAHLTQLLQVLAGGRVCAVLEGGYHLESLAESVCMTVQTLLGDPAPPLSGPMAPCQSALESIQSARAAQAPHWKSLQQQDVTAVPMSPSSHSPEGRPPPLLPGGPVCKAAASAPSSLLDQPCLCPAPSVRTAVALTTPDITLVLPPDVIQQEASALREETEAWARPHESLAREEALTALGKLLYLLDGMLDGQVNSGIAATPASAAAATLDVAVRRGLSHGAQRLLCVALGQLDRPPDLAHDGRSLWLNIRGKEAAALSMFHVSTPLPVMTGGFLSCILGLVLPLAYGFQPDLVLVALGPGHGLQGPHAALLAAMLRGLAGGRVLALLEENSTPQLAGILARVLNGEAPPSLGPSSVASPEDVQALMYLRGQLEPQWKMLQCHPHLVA

Histone deacetylase 5, sequence (Q9UQL6 whole entry): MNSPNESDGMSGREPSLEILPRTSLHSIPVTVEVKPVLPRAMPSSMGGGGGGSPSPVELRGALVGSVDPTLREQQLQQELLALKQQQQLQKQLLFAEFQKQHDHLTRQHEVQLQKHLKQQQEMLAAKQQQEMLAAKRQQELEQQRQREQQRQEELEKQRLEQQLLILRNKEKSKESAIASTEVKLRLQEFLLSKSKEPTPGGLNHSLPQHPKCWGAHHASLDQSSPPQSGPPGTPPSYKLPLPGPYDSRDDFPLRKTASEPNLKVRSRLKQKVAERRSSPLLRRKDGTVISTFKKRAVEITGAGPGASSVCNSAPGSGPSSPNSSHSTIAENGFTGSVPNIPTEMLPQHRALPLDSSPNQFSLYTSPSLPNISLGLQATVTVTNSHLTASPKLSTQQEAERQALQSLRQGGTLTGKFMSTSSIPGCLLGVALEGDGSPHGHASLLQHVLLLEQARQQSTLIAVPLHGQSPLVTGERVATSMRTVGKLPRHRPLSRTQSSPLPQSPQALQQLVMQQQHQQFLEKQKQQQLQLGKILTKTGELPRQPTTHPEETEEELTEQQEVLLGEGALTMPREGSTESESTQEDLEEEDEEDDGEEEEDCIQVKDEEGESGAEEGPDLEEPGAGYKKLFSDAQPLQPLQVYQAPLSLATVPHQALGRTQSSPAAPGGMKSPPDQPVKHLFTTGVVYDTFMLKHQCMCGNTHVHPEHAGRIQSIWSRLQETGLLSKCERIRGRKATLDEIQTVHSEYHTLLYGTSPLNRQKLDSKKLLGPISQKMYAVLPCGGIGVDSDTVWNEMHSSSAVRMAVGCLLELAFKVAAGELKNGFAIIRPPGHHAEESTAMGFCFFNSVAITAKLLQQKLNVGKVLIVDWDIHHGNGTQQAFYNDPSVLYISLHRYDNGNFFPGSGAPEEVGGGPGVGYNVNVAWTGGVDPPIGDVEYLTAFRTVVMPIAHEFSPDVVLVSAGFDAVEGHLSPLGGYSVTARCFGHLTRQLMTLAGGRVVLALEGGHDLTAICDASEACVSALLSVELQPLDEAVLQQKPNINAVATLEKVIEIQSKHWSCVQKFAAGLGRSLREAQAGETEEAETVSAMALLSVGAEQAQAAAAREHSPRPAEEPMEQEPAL
Histone deacetylase 4, sequence (P56524 whole entry): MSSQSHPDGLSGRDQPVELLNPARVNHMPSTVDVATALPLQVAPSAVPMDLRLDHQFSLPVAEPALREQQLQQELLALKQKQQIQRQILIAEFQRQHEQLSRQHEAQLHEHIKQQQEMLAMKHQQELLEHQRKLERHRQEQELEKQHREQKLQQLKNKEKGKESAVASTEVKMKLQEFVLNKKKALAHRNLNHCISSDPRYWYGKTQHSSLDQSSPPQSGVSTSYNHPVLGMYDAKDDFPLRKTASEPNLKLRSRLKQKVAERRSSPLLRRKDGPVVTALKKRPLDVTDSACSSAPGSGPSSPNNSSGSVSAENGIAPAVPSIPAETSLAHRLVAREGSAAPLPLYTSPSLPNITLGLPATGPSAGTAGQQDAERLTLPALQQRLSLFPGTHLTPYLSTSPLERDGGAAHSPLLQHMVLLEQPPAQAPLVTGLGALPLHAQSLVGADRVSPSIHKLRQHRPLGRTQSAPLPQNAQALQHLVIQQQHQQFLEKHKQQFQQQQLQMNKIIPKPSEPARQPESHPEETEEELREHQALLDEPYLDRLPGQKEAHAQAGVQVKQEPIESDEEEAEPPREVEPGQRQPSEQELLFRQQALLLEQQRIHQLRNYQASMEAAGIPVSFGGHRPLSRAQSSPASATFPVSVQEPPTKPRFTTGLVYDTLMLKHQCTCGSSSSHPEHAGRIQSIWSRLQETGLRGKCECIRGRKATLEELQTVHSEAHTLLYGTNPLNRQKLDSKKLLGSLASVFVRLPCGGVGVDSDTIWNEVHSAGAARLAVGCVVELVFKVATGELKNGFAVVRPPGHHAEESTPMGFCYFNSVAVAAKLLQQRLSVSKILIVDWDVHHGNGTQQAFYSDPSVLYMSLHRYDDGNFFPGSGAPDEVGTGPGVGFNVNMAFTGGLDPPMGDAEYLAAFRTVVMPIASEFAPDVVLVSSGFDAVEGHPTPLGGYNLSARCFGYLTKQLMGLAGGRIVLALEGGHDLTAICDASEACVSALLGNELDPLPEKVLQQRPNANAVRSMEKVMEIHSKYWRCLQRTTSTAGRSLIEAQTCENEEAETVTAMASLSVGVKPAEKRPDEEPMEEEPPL
Histone deacetylase 1, sequence (Q13547 whole entry, the tested form may be a part, canonical isoform): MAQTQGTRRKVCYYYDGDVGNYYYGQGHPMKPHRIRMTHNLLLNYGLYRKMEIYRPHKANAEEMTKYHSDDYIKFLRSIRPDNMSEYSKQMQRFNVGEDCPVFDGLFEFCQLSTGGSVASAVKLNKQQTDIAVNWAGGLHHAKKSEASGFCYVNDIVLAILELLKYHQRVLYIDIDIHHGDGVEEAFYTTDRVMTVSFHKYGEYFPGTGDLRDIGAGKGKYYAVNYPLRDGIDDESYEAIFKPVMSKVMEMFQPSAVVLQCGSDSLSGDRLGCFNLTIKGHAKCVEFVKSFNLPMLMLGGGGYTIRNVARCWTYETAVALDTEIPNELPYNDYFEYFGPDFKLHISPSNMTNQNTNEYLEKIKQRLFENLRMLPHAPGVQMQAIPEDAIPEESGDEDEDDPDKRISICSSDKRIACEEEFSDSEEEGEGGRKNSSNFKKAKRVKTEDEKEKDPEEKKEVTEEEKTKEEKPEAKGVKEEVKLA
Histone deacetylase 9, sequence (Q9UKV0 whole entry): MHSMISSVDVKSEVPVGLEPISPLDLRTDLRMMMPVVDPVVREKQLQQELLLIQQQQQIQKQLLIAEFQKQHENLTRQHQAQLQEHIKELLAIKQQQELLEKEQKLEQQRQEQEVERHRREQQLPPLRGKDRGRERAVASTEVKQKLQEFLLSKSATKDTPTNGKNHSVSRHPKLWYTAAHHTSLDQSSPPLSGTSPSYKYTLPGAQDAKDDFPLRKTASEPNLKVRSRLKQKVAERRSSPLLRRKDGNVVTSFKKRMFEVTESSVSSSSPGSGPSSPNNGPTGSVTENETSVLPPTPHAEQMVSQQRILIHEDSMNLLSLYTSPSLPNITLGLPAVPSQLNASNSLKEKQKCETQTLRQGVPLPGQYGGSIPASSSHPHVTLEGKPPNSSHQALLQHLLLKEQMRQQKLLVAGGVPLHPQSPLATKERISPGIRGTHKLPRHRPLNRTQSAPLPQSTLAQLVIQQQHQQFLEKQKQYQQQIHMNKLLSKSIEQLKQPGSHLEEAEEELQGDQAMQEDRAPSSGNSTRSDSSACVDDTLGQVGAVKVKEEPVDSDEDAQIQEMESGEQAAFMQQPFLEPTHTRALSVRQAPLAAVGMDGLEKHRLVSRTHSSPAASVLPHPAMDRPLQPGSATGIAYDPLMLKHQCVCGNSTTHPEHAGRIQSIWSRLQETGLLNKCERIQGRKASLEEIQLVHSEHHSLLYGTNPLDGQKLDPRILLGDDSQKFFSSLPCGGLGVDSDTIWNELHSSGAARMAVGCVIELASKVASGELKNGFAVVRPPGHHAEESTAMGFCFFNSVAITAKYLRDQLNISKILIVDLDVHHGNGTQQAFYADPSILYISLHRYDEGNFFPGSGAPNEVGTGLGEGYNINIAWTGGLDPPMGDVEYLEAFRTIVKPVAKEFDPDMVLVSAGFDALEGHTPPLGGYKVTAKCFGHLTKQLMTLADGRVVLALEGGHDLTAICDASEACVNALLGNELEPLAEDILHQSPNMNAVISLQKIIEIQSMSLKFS
Histone deacetylase 2, sequence (Q92769 whole entry): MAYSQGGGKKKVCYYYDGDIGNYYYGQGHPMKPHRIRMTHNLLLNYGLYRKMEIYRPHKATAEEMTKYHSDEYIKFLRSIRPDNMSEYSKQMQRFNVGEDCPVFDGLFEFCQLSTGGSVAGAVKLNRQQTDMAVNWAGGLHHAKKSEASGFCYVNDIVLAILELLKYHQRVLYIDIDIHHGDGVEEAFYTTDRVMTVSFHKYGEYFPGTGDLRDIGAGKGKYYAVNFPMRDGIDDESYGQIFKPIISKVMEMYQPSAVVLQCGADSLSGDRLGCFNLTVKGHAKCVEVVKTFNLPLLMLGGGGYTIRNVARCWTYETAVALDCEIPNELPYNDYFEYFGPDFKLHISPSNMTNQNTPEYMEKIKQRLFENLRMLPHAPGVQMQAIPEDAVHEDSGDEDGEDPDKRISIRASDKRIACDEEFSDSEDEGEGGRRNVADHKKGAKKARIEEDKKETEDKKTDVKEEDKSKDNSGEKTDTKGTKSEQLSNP
Histone deacetylase 3, sequence (O15379 whole entry): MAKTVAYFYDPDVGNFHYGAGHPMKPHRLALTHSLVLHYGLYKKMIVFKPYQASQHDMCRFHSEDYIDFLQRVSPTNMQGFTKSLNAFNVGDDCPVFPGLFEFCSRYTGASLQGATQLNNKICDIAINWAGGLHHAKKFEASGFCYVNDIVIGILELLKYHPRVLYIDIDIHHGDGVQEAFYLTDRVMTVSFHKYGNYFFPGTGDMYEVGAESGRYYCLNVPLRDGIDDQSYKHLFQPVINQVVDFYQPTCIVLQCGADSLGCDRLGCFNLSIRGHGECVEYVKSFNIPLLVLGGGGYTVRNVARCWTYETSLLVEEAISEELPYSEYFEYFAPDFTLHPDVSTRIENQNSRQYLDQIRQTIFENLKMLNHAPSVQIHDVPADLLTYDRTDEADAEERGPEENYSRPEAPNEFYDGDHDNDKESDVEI

Compound: CCc1cccc2c(C(CCCCCC(=O)NO)c3c[nH]c4c(CC)cccc34)c[nH]c12
- IC50 [1]: 4.8 µM
- IC50 [2]: 3.5 µM

Compound: CN(O)C(=O)CCCCCC(c1c[nH]c2ccccc12)c1c[nH]c2ccccc12
- IC50 [1]: > 20 µM
- IC50 [2]: > 20 µM

Compound: Cc1[nH]c2ccccc2c1C(CCCCCC(=O)NO)c1c(C)[nH]c2ccccc12
- IC50 [1]: 4.3 µM
- IC50 [2]: 3.2 µM

Compound: Cn1cc(C(CCCCCC(=O)NO)c2cn(C)c3ccccc23)c2ccccc21
- IC50 [1]: 8.8 µM
- IC50 [2]: 6.6 µM

Compound: O=C(CCCCCCC(c1c[nH]c2ccccc12)c1c[nH]c2ccccc12)NO
- IC50 [1]: 2.7 µM
- IC50 [2]: 3.5 µM

Compound: CN(O)C(=O)CCCCCC(c1cn(C)c2ccccc12)c1cn(C)c2ccccc12
- IC50 [1]: > 20 µM
- IC50 [2]: > 20 µM

Compound: O=C(CCCCCC(c1c[nH]c2ccc([N+](=O)[O-])cc12)c1c[nH]c2ccc([N+](=O)[O-])cc12)NO
- IC50 [1]: 3.2 µM
- IC50 [2]: 1.2 µM
- IC50 [3]: 140 nM
- IC50 [4]: 590 nM
- IC50 [5]: 18 nM
- IC50 [6]: 220 nM
- IC50 [7]: 140 nM
- IC50 [8]: 20 nM
- IC50 [9]: 600 nM
- IC50 [10]: 150 nM
- IC50 [11]: 250 nM

Compound: COc1cccc2c(C(CCCCCC(=O)NO)c3c[nH]c4c(OC)cccc34)c[nH]c12
- IC50 [1]: 0.55 µM
- IC50 [2]: 0.41 µM
- IC50 [3]: 83 nM
- IC50 [4]: 440 nM
- IC50 [5]: 23 nM
- IC50 [6]: 220 nM
- IC50 [7]: 311 nM
- IC50 [8]: 2.6 nM
- IC50 [9]: 180 nM
- IC50 [10]: 340 nM
- IC50 [11]: 240 nM

Compound: O=C(CCCCCC(c1cc2ccccc2[nH]1)c1c[nH]c2ccccc12)NO (stereo unspecified)
- IC50 [1]: 0.82 µM
- IC50 [2]: 0.84 µM
